From ChEMBL document CHEMBL1147968, “Novel lbeta-methylcarbapenems having cyclic sulfonamide moieties: synthesis and evaluation of in vitro antibacterial activity” (2007)
Converted amounts (≈) assume the structure as drawn.

Tests used:
Assay type in all cases: functional
Enterococcus faecalis = assay: Antibacterial activity against Enterococcus faecalis 2347 after 18 to 24 hrs by agar dilution method
Summary of the method: (§1)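 MICs were determined by agar dilution on test agar. An overnight tryptosoy broth culture was diluted in the same broth to about 10⁶ cells/mL and spotted with an inoculating device onto agar containing serial twofold dilutions of compound. Plates were incubated at 37 °C for 18–20 h, and the MIC was the lowest concentration with no visible growth.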

Pseudomonas aeruginosa = assay: Antibacterial activity against Pseudomonas aeruginosa 5455 after 18 to 24 hrs by agar dilution method; summary of the method: as §1
Haemophilus influenzae = assay: Antibacterial activity against Haemophilus influenzae 1210 after 18 to 24 hrs by agar dilution method; summary of the method: as §1
Enterobacter cloacae = assay: Antibacterial activity against Enterobacter cloacae 34 after 18 to 24 hrs by agar dilution method; summary of the method: as §1
Klebsiella pneumoniae = assay: Antibacterial activity against Klebsiella pneumoniae 523 after 18 to 24 hrs by agar dilution method; summary of the method: as §1
Acinetobacter baumannii = assay: Antibacterial activity against Acinetobacter baumannii 2289 after 18 to 24 hrs by agar dilution method; summary of the method: as §1
Staphylococcus = assay: Antibacterial activity against coagulase negative Staphylococcus after 18 to 24 hrs by agar dilution method
Summary of the method: (§2)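 Agar dilution on test agar holding serial twofold dilutions of compound. Overnight tryptosoy broth cultures were diluted in the same broth to about 10⁶ cells/mL and spotted with an inoculating device. Plates were incubated at 37 °C for 18–20 h.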

Escherichia coli = assay: Antibacterial activity against Escherichia coli 04 after 18 to 24 hrs by agar dilution method; summary of the method: as §1
Staphylococcus aureus = assay: Antibacterial activity against Staphylococcus aureus 1218 after 18 to 24 hrs by agar dilution method; summary of the method: as §1
Streptococcus agalactiae = assay: Antibacterial activity against Streptococcus agalactiae 32 after 18 to 24 hrs by agar dilution method; summary of the method: as §1
Serratia marcescens = assay: Antibacterial activity against Serratia marcescens 3349 after 18 to 24 hrs by agar dilution method; summary of the method: as §1
Citrobacter freundii = assay: Antibacterial activity against Citrobacter freundii 323 after 18 to 24 hrs by agar dilution method; summary of the method: as §1
Streptococcus pyogenes = assay: Antibacterial activity against Streptococcus pyogenes 9889 after 18 to 24 hrs by agar dilution method; summary of the method: as §2
Streptococcus pneumoniae = assay: Antibacterial activity against Streptococcus pneumoniae 0025 after 18 to 24 hrs by agar dilution method; summary of the method: as §1

For `CCN1CCN(C[C@@H]2C[C@H](SC3=C(C(=O)O)N4C(=O)C([C@@H](C)O)C4[C@H]3C)CN2)S1(=O)=O` (stereo not given in full), the MIC (Enterococcus faecalis) was 6.25 µg/mL (≈ 13.2 µM), the MIC (Pseudomonas aeruginosa) was 12.5 µg/mL (≈ 26.3 µM) and the MIC (Haemophilus influenzae) was 12.5 µg/mL (≈ 26.3 µM). For the same compound, the MIC (Enterobacter cloacae) was 0.098 µg/mL (≈ 0.206 µM), the MIC (Klebsiella pneumoniae) was 0.198 µg/mL (≈ 0.417 µM) and the MIC (Acinetobacter baumannii) was 25 µg/mL (≈ 52.7 µM). For the same compound, the MIC (Staphylococcus) was 0.198 µg/mL (≈ 0.417 µM), the MIC (Escherichia coli) was 0.098 µg/mL (≈ 0.206 µM) and the MIC (Staphylococcus aureus) was 25 µg/mL (≈ 52.7 µM). For the same compound, the MIC (Streptococcus agalactiae) was 0.04 µg/mL (≈ 0.0843 µM), the MIC (Serratia marcescens) was 0.098 µg/mL (≈ 0.206 µM) and the MIC (Citrobacter freundii) was 0.098 µg/mL (≈ 0.206 µM). It also gave an MIC (Streptococcus pyogenes) of 0.02 µg/mL (≈ 0.0421 µM) and an MIC (Streptococcus pneumoniae) of 0.04 µg/mL (≈ 0.0843 µM).
`CC1CN(C[C@@H]2C[C@H](SC3=C(C(=O)O)N4C(=O)C([C@@H](C)O)C4[C@H]3C)CN2)S(=O)(=O)N1` (stereo not given in full) gave an MIC (Enterococcus faecalis) of 25 µg/mL (≈ 54.3 µM), an MIC (Pseudomonas aeruginosa) of 25 µg/mL (≈ 54.3 µM) and an MIC (Haemophilus influenzae) of 12.5 µg/mL (≈ 27.1 µM). For the same compound, the MIC (Enterobacter cloacae) was 0.195 µg/mL (≈ 0.423 µM), the MIC (Klebsiella pneumoniae) was 0.198 µg/mL (≈ 0.43 µM) and the MIC (Acinetobacter baumannii) was 25 µg/mL (≈ 54.3 µM). The MIC (Staphylococcus) was 0.391 µg/mL (≈ 0.849 µM), the MIC (Escherichia coli) was 0.198 µg/mL (≈ 0.43 µM) and the MIC (Staphylococcus aureus) was 25 µg/mL (≈ 54.3 µM). The MIC (Streptococcus agalactiae) was 0.04 µg/mL (≈ 0.0868 µM), the MIC (Serratia marcescens) was 0.195 µg/mL (≈ 0.423 µM) and the MIC (Citrobacter freundii) was 0.198 µg/mL (≈ 0.43 µM). It also gave an MIC (Streptococcus pyogenes) of 0.04 µg/mL (≈ 0.0868 µM) and an MIC (Streptococcus pneumoniae) of 0.04 µg/mL (≈ 0.0868 µM).
Compound `C[C@@H](O)C1C(=O)N2C(C(=O)O)=C(S[C@@H]3CN[C@H](CN4CCNS4(=O)=O)C3)[C@H](C)C12` (stereo not given in full) has an MIC (Enterococcus faecalis) of 6.25 µg/mL (≈ 14 µM), an MIC (Pseudomonas aeruginosa) of 0.781 µg/mL (≈ 1.75 µM) and an MIC (Haemophilus influenzae) of 6.25 µg/mL (≈ 14 µM). For the same compound, the MIC (Enterobacter cloacae) was 0.049 µg/mL (≈ 0.11 µM), the MIC (Klebsiella pneumoniae) was 0.049 µg/mL (≈ 0.11 µM) and the MIC (Acinetobacter baumannii) was 12.5 µg/mL (≈ 28 µM). For the same compound, the MIC (Staphylococcus) was 0.098 µg/mL (≈ 0.219 µM), the MIC (Escherichia coli) was 0.049 µg/mL (≈ 0.11 µM) and the MIC (Staphylococcus aureus) was 3.12 µg/mL (≈ 6.99 µM). For the same compound, the MIC (Streptococcus agalactiae) was 0.02 µg/mL (≈ 0.0448 µM), the MIC (Serratia marcescens) was 0.049 µg/mL (≈ 0.11 µM) and the MIC (Citrobacter freundii) was 0.049 µg/mL (≈ 0.11 µM). The MIC (Streptococcus pyogenes) was 0.01 µg/mL (≈ 0.0224 µM) and the MIC (Streptococcus pneumoniae) was 0.02 µg/mL (≈ 0.0448 µM).
In the case of `C[C@@H](O)C1C(=O)N2C(C(=O)O)=C(S[C@@H]3CN[C@H](CN4CCOS4(=O)=O)C3)[C@H](C)C12` (stereo not given in full), the MIC (Enterococcus faecalis) is reported as 6.25 µg/mL (≈ 14 µM), the MIC (Pseudomonas aeruginosa) is reported as 12.5 µg/mL (≈ 27.9 µM) and the MIC (Haemophilus influenzae) is reported as 6.25 µg/mL (≈ 14 µM). The MIC (Enterobacter cloacae) was 0.098 µg/mL (≈ 0.219 µM), the MIC (Klebsiella pneumoniae) was 0.098 µg/mL (≈ 0.219 µM) and the MIC (Acinetobacter baumannii) was 12.5 µg/mL (≈ 27.9 µM). It also gave an MIC (Staphylococcus) of 0.098 µg/mL (≈ 0.219 µM), an MIC (Escherichia coli) of 0.049 µg/mL (≈ 0.109 µM) and an MIC (Staphylococcus aureus) of 3.12 µg/mL (≈ 6.97 µM). It also gave an MIC (Streptococcus agalactiae) of 0.02 µg/mL (≈ 0.0447 µM), an MIC (Serratia marcescens) of 0.198 µg/mL (≈ 0.442 µM) and an MIC (Citrobacter freundii) of 0.195 µg/mL (≈ 0.436 µM). The MIC (Streptococcus pyogenes) was 0.02 µg/mL (≈ 0.0447 µM) and the MIC (Streptococcus pneumoniae) was 0.013 µg/mL (≈ 0.029 µM).
For `C[C@@H](O)C1C(=O)N2C(C(=O)O)=C(S[C@@H]3CN[C@H](CN4CCCNS4(=O)=O)C3)[C@H](C)C12` (stereo not given in full), the MIC (Enterococcus faecalis) was 6.25 µg/mL (≈ 13.6 µM), the MIC (Pseudomonas aeruginosa) was 1.56 µg/mL (≈ 3.39 µM) and the MIC (Haemophilus influenzae) was 6.25 µg/mL (≈ 13.6 µM). The MIC (Enterobacter cloacae) was 0.049 µg/mL (≈ 0.106 µM), the MIC (Klebsiella pneumoniae) was 0.049 µg/mL (≈ 0.106 µM) and the MIC (Acinetobacter baumannii) was 6.25 µg/mL (≈ 13.6 µM). For the same compound, the MIC (Staphylococcus) was 0.098 µg/mL (≈ 0.213 µM), the MIC (Escherichia coli) was 0.049 µg/mL (≈ 0.106 µM) and the MIC (Staphylococcus aureus) was 6.25 µg/mL (≈ 13.6 µM). The MIC (Streptococcus agalactiae) was 0.01 µg/mL (≈ 0.0217 µM), the MIC (Serratia marcescens) was 0.198 µg/mL (≈ 0.43 µM) and the MIC (Citrobacter freundii) was 0.049 µg/mL (≈ 0.106 µM). For the same compound, the MIC (Streptococcus pyogenes) was 0.01 µg/mL (≈ 0.0217 µM) and the MIC (Streptococcus pneumoniae) was 0.02 µg/mL (≈ 0.0434 µM).
